Series [1] deals with COS‐7 cells. Description: Modified MTT assay. The class given is cell-based, monkey. The conditions noted are these: non-malignant COS-7 cells. The method in brief: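 COS-7 cells seeded 2×10³ per well in triplicate, then 24 h in humidified 5% CO2/95% air at 37 °C before dosing. Test compound added at 20 μM alongside a DMSO vehicle control (DMSO ≤0.1% final) and incubated 72 h. Metabolic activity read by the EZ4U modified MTT (formazan) assay and expressed relative to vehicle control set at 100%. Mean + SD, ≥3 independent experiments, three replicates each.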

For series [2], the system named is K562‐resistant cells. In words: Induction of cell death by PI FACS analyses, without or with imatinib. As to conditions: for cell death rate, compound in combination with imatinib: 10 μM compound + 1 μM imatinib. The format is cell-based.
Series [3] concerns the target T1, PPARγ (Homo sapiens, UniProt P37231).
T1 sequence (P37231 238-503 limits assumed): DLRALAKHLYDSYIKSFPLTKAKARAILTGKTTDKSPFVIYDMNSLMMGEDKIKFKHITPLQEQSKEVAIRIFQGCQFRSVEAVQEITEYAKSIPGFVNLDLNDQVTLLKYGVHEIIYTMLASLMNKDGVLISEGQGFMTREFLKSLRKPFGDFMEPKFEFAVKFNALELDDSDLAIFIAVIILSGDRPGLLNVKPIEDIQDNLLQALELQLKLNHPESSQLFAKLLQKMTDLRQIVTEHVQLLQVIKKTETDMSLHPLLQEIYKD
In words: PPARγ luciferase transactivation assay. The class given is cell-based.

The term EC50 denotes the concentration that produces a half-maximal response. Lower therefore signals greater potency.

Regarding `CCCc1nc2ccccc2n1Cc1ccc(-c2ccccc2C(=O)OC)cc1` [2 b, Methyl 4′‐((2‐propyl‐1H‐benzo[d]imidazol‐1‐yl)methyl)‐[1,1′‐biphenyl]‐2‐carboxylate], in series [1], the “cytotoxicity per se (in words)” value was “did not exert cytotoxicity per se”. Also, the “cell death rate, compound in combination with imatinib” value (from here on “cell death rate … with imatinib”) in series [2] (72 h) was determined as 80%. The “cell death rate, compound alone” value in series [2] (10 μM compound, 72 h, without imatinib) worked out at 21%. Besides, the “PPARγ activation at 20 μM” value in series [3] (compound at 20 μM, relative to pioglitazone 10 μM = 100 %) is reported as “about 36%”.
In the case of `O=C(O)c1ccccc1-c1ccc(Cn2c3ccccc3c3ccccc32)cc1` [3 a, 4′‐((9H‐Carbazol‐9‐yl)methyl)‐[1,1′‐biphenyl]‐2‐carboxylic acid], a half-maximal effect in series [3] (EC50) was put at 10.4 ± 3.9 µM.
In the case of `CCCc1nc2ccccc2n1Cc1ccc(-c2ccccc2C(=O)O)cc1` [3 b, 4′‐((2‐Propyl‐1H‐benzo[d]imidazol‐1‐yl)methyl)‐[1,1′‐biphenyl]‐2‐carboxylic acid], the “cell death rate … with imatinib” value in series [2] (72 h) worked out at 31%. In series [3], this compound gave an EC50 of 6.98 ± 1.06 µM.
As for `CCc1c(C)n(Cc2ccc(-c3ccccc3C(=O)O)cc2)c2ccccc12` [3 c, 4′‐((3‐Ethyl‐2‐methyl‐1H‐indol‐1‐yl)methyl)‐[1,1′‐biphenyl]‐2‐carboxylic acid], a half-maximal response in series [3] (EC50) required 6.86 ± 1.58 µM.
Turning to `CCCc1nc2cc(Br)ccc2n1Cc1ccc(-c2ccccc2C(=O)OC)cc1` [5 b, Methyl 4′‐((5‐bromo‐2‐propyl‐1H‐benzo[d]imidazol‐1‐yl)methyl)‐[1,1′‐biphenyl]‐2‐carboxylate], the “cell death rate … with imatinib” value in series [2] (72 h) stood at 31%.
For the compound `O=C(O)c1ccccc1-c1ccc(Cn2c3ccccc3c3cc(Br)ccc32)cc1` [6 a, 4′‐((3‐Bromo‐9H‐carbazol‐9‐yl)methyl)‐[1,1′‐biphenyl]‐2‐carboxylic acid], the 50% effective concentration (EC50) in series [3] came out at 5.68 ± 1.07 µM.
On the same count and under the same terms, for `CCc1c(C)n(Cc2ccc(-c3ccccc3C(=O)O)cc2)c2ccc(Br)cc12` [6 c, 4′‐((5‐Bromo‐3‐ethyl‐2‐methyl‐1H‐indol‐1‐yl)methyl)‐[1,1′‐biphenyl]‐2‐carboxylic acid] the value was 9.52 ± 0.74 µM.
In the case of `CCCc1nc2ccc(Br)cc2n1Cc1ccc(-c2ccccc2C(=O)OC)cc1` [6‐Br‐CO2CH3, methyl 4′‐((6‐bromo‐2‐propyl‐1H‐benzo[d]imidazol‐1‐yl)methyl)‐[1,1′‐biphenyl]‐2‐carboxylate], the “cell death rate … with imatinib” value in series [2] (72 h) is listed as 63%.
Take `Cc1ccc(NC(=O)c2ccc(CN3CCN(C)CC3)cc2)cc1Nc1nccc(-c2cccnc2)n1` [imatinib, reference compound]: the “cell death, imatinib alone” value in series [2] (1 μM imatinib, K562-resistant (KD225) cells) is given as 10–20%.
In series [3], `CCCc1nc2c(C)cc(-c3nc4ccccc4n3C)cc2n1Cc1ccc(-c2ccccc2C(=O)O)cc1` [telmisartan, reference compound] registered an EC50 of 4.78 ± 0.79 µM.
